Assay results gathered from unrelated publications.
Each line is one published result; the experiments were not run side by side.
UGT1A9: UDP-glucuronosyltransferase 1A9 (UGT1A9, Homo sapiens, UniProt O60656)

Compound	tested on	test	test system	conditions	quantity	result
N#Cc1cc(NC(=O)[C@H]2c3ccccc3C(=O)N(CC(F)(F)F)[C@@H]2c2cccnc2)ccc1F		metabolic stability	dog, liver microsomes		half-life	> 4 h
O=C1CCCCC1=C1Sc2nc3ccc(S(=O)(=O)N4CCCC4)cc3nc2S1	WI-38	cell growth or viability, MTT		25 µM, 24 h	viability	70.8%
CC(C)(O)c1cn(-c2ccc(-c3cc(F)c(CO)c(S(C)(=O)=O)c3)cc2)c(C(C)(C)c2cccc(F)c2Cl)n1			male cynomolgus monkey, plasma	intravenous, 1 mg/kg, single dose	clearance	9.4 mL/min/kg
CON=C(N)c1ccc(-c2ccc(-c3ccc(C(N)=NOC)cc3)o2)cc1	Cytochrome P450 1A1 (CYP1A1, Homo sapiens, UniProt P04798)	enzyme activity, substrate			Km	0.5 µM
C[C@H](O)c1cc(C(=O)N[C@@H](C)Cn2ccc(-c3ccc(C#N)c(Cl)c3)n2)n[nH]1	UGT1A9	enzyme activity, inhibitor	human, liver microsomes		IC50	> 100 µM
N#CC(C(=O)Nc1cccc(C(F)(F)F)c1)=C1Sc2nc3ccc(S(=O)(=O)N4CCCC4)cc3nc2S1	WI-38	cell growth or viability, MTT		3.125 µM, 24 h	viability	100%
CC(=O)c1cc(C(=O)N[C@@H](C)Cn2ccc(-c3ccc(C#N)c(Cl)c3)n2)[nH]n1	UGT1A9	enzyme activity, inhibitor	human, liver microsomes		IC50	> 50 µM
CN(CCC(=O)O)C(=O)c1ccc2c(c1)CC[C@@H]1[C@@H]2CC[C@]2(C)C(c3cncc(F)c3)=CC[C@@H]12	UGT1A9	enzyme activity, inhibitor			IC50	> 30 µM
CC(C)(O)c1cn(-c2ccc(-c3ccc(CO)c(S(C)(=O)=O)c3)cc2)c(Cc2ccccc2Cl)n1			cynomolgus monkey, plasma	intravenous, 0.25 mg/kg, single dose	clearance	61 mL/min/kg
